In brackets after ≈: the same amount, converted by molar mass. Activity calls are given as the source filed them. No cut-off for these calls is given here.
Tests used:
HT-29 [1] = assay: Induction of H2O2 production in human HT-29 cells at 100 ug/ml after 72 hrs by ferrous oxidation xylenol orange assay in presence of catalase; type: functional, cell-based
HT-29 [2] = assay: Induction of H2O2 production in human HT-29 cells at 100 ug/ml after 72 hrs by ferrous oxidation xylenol orange assay; type: functional, cell-based
[3] = Antioxidant activity against HNTTM assessed per micromol of radical after 7 hrs by UV spectrophotometry; type: functional
Outline: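 Polyphenols (2–62 μM, fresh) mixed 1:1 by volume with HNTTM (120 μM) in deoxygenated CHCl3–MeOH (2:1); 7 h at room temperature in the dark, absorbance at 384 nm. Percentage absorbance loss plotted against sample over initial radical micromoles; dose–response curve per sample, EC50 and ARP reported; three independent determinations.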

HT-29 [4] = assay: Antiproliferative activity against human HT-29 cells after 72 hrs by MTT assay; type: functional, cell-based; details: HT-29, 72 h
Outline: (§1)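 HT29 (ATCC HTB-38) in DMEM with 10% heat-inactivated FCS, 0.1% streptomycin/penicillin; 3 × 10^3 cells/well, 24 h at 37 °C, then graded concentrations in fresh medium for 72 h, optionally with bovine liver catalase (100 U/mL). MTT (1 mg/mL in PBS) 1 h, formazan dissolved in DMSO, absorbance 550 nm; IC50 from dose–viability curves; three independent experiments.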

[5] = Antiproliferative activity against human NCM460 cells after 72 hrs by MTT assay; type: cell-based; details: NCM460, 72 h
Outline: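 NCM460 normal colon mucosa epithelial cells in M3Base with 10% heat-inactivated FCS plus 2.5 mM D-glucose (5 mM final); 1 × 10^4 cells/well, 24 h at 37 °C, graded concentrations for 72 h. MTT 1 h, DMSO-dissolved formazan read at 550 nm; IC50 from dose–viability curves; three independent experiments.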

HT-29 [6] = assay: Induction of apoptosis in human HT-29 cells assessed as apoptotic cells at IC50 after 72 hrs by annexin V/propidium iodide-based flow cytometry; type: functional
Outline: (§2)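 HT29 seeded, treated 72 h and harvested as for cell cycle; staurosporine 1 μM as control. Annexin+/PI− early apoptotic; annexin+/PI+ and annexin−/PI+ late apoptotic/necrotic; three separate experiments.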

HT-29 [7] = assay: Cell cycle arrest in human HT-29 cells assessed as accumulation at S phase at IC50 after 72 hrs by propidium iodide staining based flow cytometry; type: functional
Outline: (§3)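 HT29 seeded 87 × 10^3 cells/well, 24 h at 37 °C, treated 72 h; hydroxyurea 1 mM as standard. Trypsinized cells stained in Tris-buffered saline with 50 μg/mL PI, 10 μg/mL DNase-free RNase, 0.1% Igepal CA-630, 1 h at 4 °C dark; flow cytometry at 488 nm; normalized G1/S/G2 percentages, three separate experiments.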

[8] = Antioxidant activity against TNPTM assessed per micromol of radical after 48 hrs by UV spectrophotometry; type: functional
Outline: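 As for HNTTM but with TNPTM radical, sample range 10–120 μM, 48 h incubation, absorbance at 378 nm; percentage absorbance loss versus sample over initial radical micromoles, dose–response curve, EC50 and ARP; three independent determinations.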

HT-29 [9] = assay: Induction of apoptosis in human HT-29 cells assessed as necrotic cells at IC50 after 72 hrs by annexin V/propidium iodide-based flow cytometry; type: functional; outline: as §2
HT-29 [10] = assay: Antiproliferative activity against human HT-29 cells after 72 hrs by MTT assay in presence of H2O2 scavenger catalase; type: functional, cell-based; details: HT-29, 72 h; outline: as §1
[11] = test system: Radical scavenging activity; assay: Antioxidant activity against DPPH assessed per micromol of radical after 30 mins by UV spectrophotometry; type: functional
Outline: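 DPPH radical in solution; 30 min at room temperature in the dark, absorbance at 517 nm. Percentage absorbance loss [(1 − A/A0) × 100] plotted against sample amount over initial DPPH concentration; three independent determinations per point.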

HT-29 [12] = assay: Cell cycle arrest in human HT-29 cells assessed as reduction of cells at G1 phase at IC50 after 72 hrs by propidium iodide staining based flow cytometry; type: functional; outline: as §3
HT-29 [13] = assay: Cell cycle arrest in human HT-29 cells assessed as reduction of cells at G2 phase at IC50 after 72 hrs by propidium iodide staining based flow cytometry; type: functional; outline: as §3

Row | Compound | Activity (HT-29 [1]) | Activity (HT-29 [2]) | EC50 [3] [µg/µmol] | IC50 (HT-29 [4]) [µg/mL] | IC50 [5] [µg/mL] | Activity (HT-29 [6]) [%] | Activity (HT-29 [7]) [%] | EC50 [8] [µg/µmol] | Activity (HT-29 [9]) [%] | IC50 (HT-29 [10]) [µg/mL] | EC50 [11] [µg/µmol] | Activity (HT-29 [12]) | Activity (HT-29 [13])
1 | O=C(O[C@@H]1Cc2c(O)cc(O)cc2O[C@@H]1c1cc(O)c(O)c(O)c1)c1cc(O)c(O)c(O)c1 | inactive | Dose-dependent effect | – | – | – | – | – | – | – | – | – | – | –
2 | O=C(OC[C@H]1OC(O)[C@@](O)(COC(=O)c2cc(O)c(O)c(O)c2)[C@@H]1O)c1cc(O)c(O)c(O)c1 (stereo partly specified) [HAMAMELITANNIN] | inactive | Dose-dependent effect | 71.2 | 20 (≈ 41.3 µM) | > 100 | 26 | 16 | 116 | 14 | 13 | 27.8 | – | –
3 | O=C(OC[C@H]1O[C@@H](OC(=O)c2cc(O)c(O)c(O)c2)[C@H](OC(=O)c2cc(O)c(O)c(O)c2)[C@@H](OC(=O)c2cc(O)c(O)c(O)c2)[C@@H]1OC(=O)c1cc(O)c(O)c(O)c1)c1cc(O)c(O)c(O)c1 [PENTAGALLOYL GLUCOSE] | inactive | Dose-dependent effect | 54.8 | 28 (≈ 29.8 µM) | 23 (≈ 24.5 µM) | 11 | 8 | 2400 | 5 | 34 | 23.8 | Active | Active

Source: ChEMBL document CHEMBL1949651, “Hamamelitannin from witch hazel (Hamamelis virginiana) displays specific cytotoxic activity against colon cancer cells” (J Nat Prod, 2012)
